Reference: ChEMBL document CHEMBL4118104, “Design, Synthesis, and Evaluation of Orally Bioavailable Quinoline-Indole Derivatives as Innovative Multitarget-Directed Ligands: Promotion of Cell Proliferation in the Adult Murine Hippocampus for the Treatment of Alzheimer's Disease” (J Med Chem, 2018)
Calls of active or inactive are those of the source. The rule behind the calls is not given here.

Key:
[1] = system: PC-12; experiment: Induction of rat PC12 cell proliferation at 0.5 to 50 uM after 72 hrs by microscopic analysis; assay type: functional, cell-based
Procedure, shortened: (§1)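 Undifferentiated PC12 cells cultured 72 h with compound at 0.5–50 µM (images at 10 µM) or with NGF 50 ng/ml, then examined under a digital microscope.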

[2] = biological target: Amyloid-beta precursor protein (Homo sapiens) (UniProt P05067); experiment: Inhibition of amyloid beta (1 to 42) (unknown origin) self-induced aggregation at compound to amyloid beta ratio of 1:1 after 48 hrs by thioflavin-T fluorescence assay relative to control; conditions: concentration not given here
Procedure, shortened: (§2)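 Aβ1-42 at 25 µM with compound at 1:1 in 50 mM PBS, pH 7.4, 37 °C, read by ThT fluorescence or by TEM. Disaggregation was done on preformed aggregates. ThT data are mean ± SD of at least three experiments.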

[3] = system: Mus musculus; experiment: Cognition enhancement activity in double APP/PS1 transgenic Alzheimer's disease mouse model assessed as decrease in path searching behavior at 30 mg/kg/day, po for 80 days by Morris water maze test; assay type: functional, organism-based
Procedure, shortened: (§3)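 APP/PS1 double transgenic mice, six months old, gavaged 30 mg/kg/day in 0.5% CMC-Na for 80 days; vehicle mice and WT C57BL/6 received blank CMC-Na. Escape latency recorded daily over the training trials; n = 10, mean ± SD, two-way ANOVA.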

[4] = system: Mus musculus; experiment: Cognition enhancement activity in double APP/PS1 transgenic Alzheimer's disease mouse model assessed as decrease in escape latency at 30 mg/kg/day, po for 80 days by Morris water maze test; assay type: functional, organism-based; procedure, shortened: as §3
[5] = system: Mus musculus; experiment: Cognition enhancement activity in double APP/PS1 transgenic Alzheimer's disease mouse model assessed as increase in number of effective region crossing at 30 mg/kg/day, po for 80 days by Morris water maze test; assay type: functional, organism-based
Procedure, shortened: (§4)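 APP/PS1 mice, six months old, gavaged 30 mg/kg/day in 0.5% CMC-Na for 80 days. Probe trial was a single 90 s free swim with the platform absent; effective region is twice the platform diameter. n = 10, mean ± SD, two-way ANOVA.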

[6] = biological target: Amyloid-beta precursor protein (Homo sapiens) (UniProt P05067); experiment: Induction of disaggregation of amyloid beta (1 to 42) (unknown origin) fibrils at compound to amyloid beta ratio of 1:1 after 48 hrs by thioflavin-T fluorescence assay relative to control; procedure, shortened: as §2
[7] = system: Mus musculus; experiment: Cognition enhancement activity in double APP/PS1 transgenic Alzheimer's disease mouse model assessed as increase in number of virtual platform crossing at 30 mg/kg/day, po for 80 days by Morris water maze test; assay type: functional, organism-based; procedure, shortened: as §4
[8] = system: PC-12; experiment: Induction of rat PC12 cell proliferation at 10 uM after 72 hrs by microscopic analysis; assay type: functional, cell-based; procedure, shortened: as §1
[9] = Metal chelating activity assessed as compound-Cu2+ complex formation at 50 uM after 30 mins by mass spectrometry
[10] = Induction of disaggregation of Cu2+ -associated amyloid beta (1 to 42) (unknown origin) fibrils assessed as small-sized nonfibrillar amorphos amyloid beta at compound/amyloid beta/Cu2+ ratio of 2:1:1 after 48 hrs by TEM analysis
Procedure, shortened: (§5)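 Chelator, Aβ1-42 (25 µM) and Cu2+ at 2:1:1 in HEPES/NaCl, pH 6.6, 37 °C; inhibition measured on fresh peptide and disaggregation on preformed Cu2+-Aβ aggregates. Read by ThT fluorescence (at least three experiments) or by TEM.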

[11] = biological target: Amyloid-beta precursor protein (Homo sapiens) (UniProt P05067); experiment: Inhibition of amyloid beta (1 to 42) (unknown origin) self-induced aggregation assessed as reduction in unstructured aggregates at compound to amyloid beta ratio of 1:1 after 48 hrs by TEM analysis; procedure, shortened: as §2
[12] = Metal chelating activity assessed as compound-Fe3+ complex formation by measuring absorption spectrum at 50 uM after 30 mins by UV-Visible spectrophotometric analysis (reference value: 314 nm)
Procedure, shortened: (§6)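 Ligand 50 µM alone or with 50 µM CuSO4, ZnCl2, FeSO4 or FeCl3 in 20 mM HEPES, 150 mM NaCl, pH 7.4; UV-vis absorbance spectra recorded. For Cu2+, titration at room temperature with absorbance at 338 nm gave stoichiometry.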

[13] = Inhibition of Cu2+ - induced amyloid beta (1 to 42) (unknown origin) aggregation assessed as small-sized nonfibrillar amorphos amyloid beta at compound/amyloid beta/Cu2+ ratio of 2:1:1 after 48 hrs by TEM analysis; procedure, shortened: as §5
[14] = biological target: Amyloid-beta precursor protein (Homo sapiens) (UniProt P05067); experiment: Inhibition of amyloid beta (1 to 42) (unknown origin) self-induced aggregation assessed as thinner fibrils at compound to amyloid beta ratio of 1:1 after 48 hrs by TEM analysis; procedure, shortened: as §2
[15] = system: PC-12; experiment: Induction of rat PC12 cell proliferation at 0.5 to 50 uM after 72 hrs in presence of p38 inhibitor SB203580 by MTT assay; assay type: functional, cell-based
Procedure, shortened: (§7)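 PC12 cells treated with compound together with U0126 (ERK inhibitor, 1 µM) or SB203580 (p38 inhibitor, 1 µM); survival measured by MTT, expressed as percent of control, mean ± SD of at least three experiments.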

[16] = system: PC-12; experiment: Induction of rat PC12 cell proliferation at 0.5 to 50 uM after 72 hrs in presence of ERK inhibitor U0126 by MTT assay; assay type: functional, cell-based; procedure, shortened: as §7
[17] = biological target: Amyloid-beta precursor protein (Homo sapiens) (UniProt P05067); experiment: Inhibition of amyloid beta (1 to 42) (unknown origin) self-induced aggregation assessed as less dense fibrils at compound to amyloid beta ratio of 1:1 after 48 hrs by TEM analysis; procedure, shortened: as §2
[18] = Inhibition of Cu2+ - induced amyloid beta (1 to 42) (unknown origin) aggregation at compound/amyloid beta/Cu2+ ratio of 2:1:1 after 48 hrs by thioflavin T-based fluorometric assay relative to control; conditions: concentration not given here; procedure, shortened: as §5
[19] = Metal chelating activity assessed as compound-Cu2+ complex formation by measuring absorption spectrum at 50 uM after 30 mins by UV-Visible spectrophotometric analysis (reference value: 314 nm); procedure, shortened: as §6
[20] = Metal chelating activity assessed as compound-Fe2+ complex formation by measuring absorption spectrum at 50 uM after 30 mins by UV-Visible spectrophotometric analysis (reference value: 314 nm); procedure, shortened: as §6
[21] = Metal chelating activity assessed as compound-Zn2+ complex formation by measuring absorption spectrum at 50 uM after 30 mins by UV-Visible spectrophotometric analysis (reference value: 314 nm); procedure, shortened: as §6
[22] = biological target: Amyloid-beta precursor protein (Homo sapiens) (UniProt P05067); experiment: Induction of disaggregation of amyloid beta (1 to 42) (unknown origin) assessed as shorter aggregation at compound to amyloid beta ratio of 1:1 after 48 hrs by TEM analysis; procedure, shortened: as §2
[23] = biological target: Amyloid-beta precursor protein (Homo sapiens) (UniProt P05067); experiment: Induction of disaggregation of amyloid beta (1 to 42) (unknown origin) assessed as narrow aggregation at compound to amyloid beta ratio of 1:1 after 48 hrs by TEM analysis; procedure, shortened: as §2
[24] = biological target: Amyloid-beta precursor protein (Homo sapiens) (UniProt P05067); experiment: Induction of disaggregation of Cu2+ -associated amyloid beta (1 to 42) (unknown origin) fibrils at compound/amyloid beta/Cu2+ ratio of 2:1:1 after 48 hrs by thioflavin T-based fluorometric assay relative to control; procedure, shortened: as §5
[25] = system: SH-SY5Y; experiment: Neuroprotective activity against t-BuOOH-induced oxidative stress in human SH-SY5Y cells assessed as inhibition ROS accumulation pre-incubated for 24 hrs before t-BuOOH challnge for 30 mins by DCFH-DA probe based fluorescence assay; assay type: functional, cell-based
Procedure, shortened: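 SH-SY5Y cells; test agents at 1–0.01 µM, oxidative stress induced by tert-butyl hydroperoxide; intracellular ROS read by DCFH-DA fluorescence; at least three independent experiments in sextuplicate; EC50 derived.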

[26] = biological target: Amyloid-beta precursor protein (Homo sapiens) (UniProt P05067); experiment: Inhibition of amyloid beta (1 to 42) (unknown origin) self-induced aggregation at 5 uM after 48 hrs in presence of melatonin by thioflavin-T fluorescence assay relative to control
Procedure, shortened: (§8)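 ThT assay of Aβ1-42 self-aggregation: Aβ1-42 25 µM with inhibitor 5 µM (5:1); three independent experiments, each in triplicate.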

[27] = Antioxidant activity assessed as AAPH radical scavenging activity by measuring trolox equivalent at 10 to 20 uM preincubated for 10 mins followed by AAPH addition measured every min for 120 mins in presence of melatonin by ORAC-FL assay; assay type: functional
Procedure, shortened: (§9)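 ORAC-FL: compound at 10 µM (or 20 µM) in 75 mM phosphate pH 7.4 with fluorescein (70 nM final), preincubated 10 min at 37 °C, then AAPH added. Fluorescence (ex 485/em 520) read each minute for 120 min. Net AUC converted to Trolox equivalents via a 10–100 µM Trolox curve; three independent experiments.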

[28] = system: Mus musculus; experiment: Induction of cell proliferation in C57BL/6 mouse hippocampal neurons in CA2 region assessed as BrdU-incorporation at 30 mg/kg, po administered via gavage for 7 days by immunohistochemical analysis (reference value: 2.4%); assay type: functional
Procedure, shortened: (§10)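 C57BL/6 mice, 12 weeks old, n = 6, individually housed beforehand without wheels. Compound gavaged 30 mg/kg/day for 7 days with daily IP BrdU 50 mg/kg; BrdU+ cells counted by immunohistochemistry per hippocampal volume; two-way ANOVA.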

[29] = system: Mus musculus; experiment: Induction of cell proliferation in C57BL/6 mouse hippocampal neurons in DG region assessed as BrdU-incorporation at 0.5 uL/hr, icv for 7 days by immunohistochemical analysis (reference value: 7.8%); assay type: functional
[30] = system: Mus musculus; experiment: Induction of cell proliferation in C57BL/6 mouse hippocampal neurons in CA3 region assessed as BrdU-incorporation at 0.5 uL/hr, icv for 7 days by immunohistochemical analysis (reference value: 1.4%); assay type: functional
[31] = system: Mus musculus; experiment: Induction of cell proliferation in C57BL/6 mouse hippocampal neurons in CA1 region assessed as BrdU-incorporation at 30 mg/kg, po administered via gavage for 7 days by immunohistochemical analysis (reference value: 2.3%); assay type: functional; procedure, shortened: as §10
[32] = Antioxidant activity assessed as AAPH radical scavenging activity by measuring trolox equivalent at 10 to 20 uM preincubated for 10 mins followed by AAPH addition measured every min for 120 mins in presence of clioquinol by ORAC-FL assay; assay type: functional; procedure, shortened: as §9
[33] = biological target: Amyloid-beta precursor protein (Homo sapiens) (UniProt P05067); experiment: Inhibition of amyloid beta (1 to 42) (unknown origin) self-induced aggregation at 5 uM after 48 hrs in presence of clioquinol by thioflavin-T fluorescence assay relative to control; procedure, shortened: as §8
[34] = system: Mus musculus; experiment: Induction of cell proliferation in C57BL/6 mouse hippocampal neurons in CA1 region assessed as BrdU-incorporation at 0.5 uL/hr, icv for 7 days by immunohistochemical analysis (reference value: 3.2%); assay type: functional
[35] = system: Mus musculus; experiment: Induction of cell proliferation in C57BL/6 mouse hippocampal neurons in CA2 region assessed as BrdU-incorporation at 0.5 uL/hr, icv for 7 days by immunohistochemical analysis (reference value: 2.4%); assay type: functional
[36] = system: Mus musculus; experiment: Induction of cell proliferation in C57BL/6 mouse hippocampal neurons in CA3 region assessed as BrdU-incorporation at 30 mg/kg, po administered via gavage for 7 days by immunohistochemical analysis (reference value: 1.5%); assay type: functional; procedure, shortened: as §10
[37] = system: Mus musculus; experiment: Induction of cell proliferation in C57BL/6 mouse hippocampal neurons in DG region assessed as BrdU-incorporation at 30 mg/kg, po administered via gavage for 7 days by immunohistochemical analysis (reference value: 2.2%); assay type: functional; procedure, shortened: as §10

Chain of Amyloid-beta precursor protein (Homo sapiens) (P05067 whole entry): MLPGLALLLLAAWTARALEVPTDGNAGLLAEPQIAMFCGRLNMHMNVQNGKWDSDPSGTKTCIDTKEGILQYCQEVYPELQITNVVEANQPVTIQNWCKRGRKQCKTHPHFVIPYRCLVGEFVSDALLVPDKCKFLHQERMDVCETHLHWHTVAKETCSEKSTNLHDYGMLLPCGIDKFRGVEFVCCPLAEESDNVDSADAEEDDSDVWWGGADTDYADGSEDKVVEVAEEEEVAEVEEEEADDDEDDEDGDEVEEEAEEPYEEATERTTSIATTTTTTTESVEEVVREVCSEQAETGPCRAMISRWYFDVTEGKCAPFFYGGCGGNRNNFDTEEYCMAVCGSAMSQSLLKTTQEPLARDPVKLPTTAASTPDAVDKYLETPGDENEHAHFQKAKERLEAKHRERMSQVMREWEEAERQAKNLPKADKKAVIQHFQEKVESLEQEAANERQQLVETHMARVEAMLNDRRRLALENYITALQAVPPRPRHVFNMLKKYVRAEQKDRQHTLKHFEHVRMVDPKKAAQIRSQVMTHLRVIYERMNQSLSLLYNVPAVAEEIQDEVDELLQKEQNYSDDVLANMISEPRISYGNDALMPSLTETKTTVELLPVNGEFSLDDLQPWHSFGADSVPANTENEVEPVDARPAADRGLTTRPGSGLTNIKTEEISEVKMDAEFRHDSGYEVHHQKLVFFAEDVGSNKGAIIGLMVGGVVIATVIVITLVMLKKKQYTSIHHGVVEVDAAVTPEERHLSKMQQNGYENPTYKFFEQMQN

Row | Compound | Activity [1] | inhibition [2] | Activity [3] | Activity [4] | Activity [5] | Activity [6] | Activity [7] | Activity [8] | Activity [10] | inhibition [13] | inhibition [18] | Activity [24] | EC50 [25] | other results
1 | Oc1c(Cl)cc(Cl)c2ccc(-c3cc4cc5c(cc4[nH]3)OCO5)nc12 | Active | 48.6 to 71.6% | Active | Active | Active | 48.5 to 72.7% | Active | Active | – | – | – | – | – | –
2 | Oc1ccc2[nH]c(-c3ccc4c(Cl)cc(Cl)c(O)c4n3)cc2c1 | Active | 48.6 to 71.6% | Active | Active | Active | 48.5 to 72.7% | Active | Active | Active | Active | 85.8% | 83.3% | – | Activity [9]: Active; inhibition [11]: Active; Activity [12]: 309 nm; inhibition [14]: Active; Activity [15]: inactive; Activity [16]: inactive; inhibition [17]: Active; Activity [19]: 338 nm; Activity [20]: 324 nm; Activity [21]: 309 nm; Activity [22]: Active; Activity [23]: Active
3 | Oc1c(I)cc(Cl)c2cccnc12 [CLIOQUINOL] | – | – | – | – | – | – | – | – | – | – | – | – | > 1000 nM | inhibition [26]: 22.5%; Activity (umolequiv/umol) [27]: 2.9
4 | COc1ccc2[nH]cc(CCNC(C)=O)c2c1 [MELATONIN] | – | 49.1% | – | – | – | 44.3% | – | – | inactive | inactive | 47.8% | 24% | > 1000 nM | Activity [28]: 1.6%; Activity [29]: 27.4%; Activity [30]: 1.2%; Activity [31]: 3.2%; Activity (umolequiv/umol) [32]: 2.9; inhibition [33]: 22.5%; Activity [34]: 2.7%; Activity [35]: 2.1%; Activity [36]: 1.5%; Activity [37]: 9.4%
